Active and inactive are the calls of the source. The calls are words filed in the database; no cut-off is given here.
Assays:
MOLM-13 [1] = test: Cytotoxicity against human MOLM13 cells after 72 hrs by MTS assay; assay type: functional, cell-based; conditions: MOLM-13, 72 h
EOL1 [2] = test: Cytotoxicity against human EOL-1 cells after 72 hrs by MTS assay; assay type: functional, cell-based; conditions: EOL1, 72 h
HT-29 = test: Cytotoxicity against human HT-29 cells after 72 hrs by MTS assay; assay type: functional, cell-based; conditions: HT-29, 72 h
MOLM-13 [3] = test: Synergistic antileukemic activity against human MOLM13 cells assessed as concentration required for <= 75% cell survival after 72 hrs in presence of midostaurin by CellTiter 96 AQueous One solution cell proliferation assay; assay type: functional
EOL1 [4] = test: Synergistic antileukemic activity against human EOL-1 cells assessed as concentration required for <= 75% cell survival after 72 hrs in presence of midostaurin by CellTiter 96 AQueous One solution cell proliferation assay; assay type: functional
MOLM-13 [5] = test: Induction of apoptosis in human MOLM13 cells assessed as live cells at 1.3 uM after 24 hrs by Annexin-V FITC/7-AAD staining based flow cytometric method (reference value: 86.8%); assay type: functional
MOLM-13 [6] = test: Induction of apoptosis in human MOLM13 cells assessed as early apoptotic cells at 1.3 uM after 24 hrs by Annexin-V FITC/7-AAD staining based flow cytometric method (reference value: 11.8%); assay type: functional
MOLM-13 [7] = test: Induction of apoptosis in human MOLM13 cells assessed as late apoptotic cells at 1.3 uM after 24 hrs by Annexin-V FITC/7-AAD staining based flow cytometric method (reference value: 1.43%); assay type: functional
MOLM-13 [8] = test: Induction of apoptosis in human MOLM13 cells assessed as necrotic cells at 1.3 uM after 24 hrs by Annexin-V FITC/7-AAD staining based flow cytometric method (reference value: 0%); assay type: functional
MOLM-13 [9] = test: Induction of apoptosis in human MOLM13 cells assessed as live cells at 2.5 uM after 24 hrs by Annexin-V FITC/7-AAD staining based flow cytometric method (reference value: 86.8%); assay type: functional
MOLM-13 [10] = test: Induction of apoptosis in human MOLM13 cells assessed as early apoptotic cells at 2.5 uM after 24 hrs by Annexin-V FITC/7-AAD staining based flow cytometric method (reference value: 11.8%); assay type: functional
MOLM-13 [11] = test: Induction of apoptosis in human MOLM13 cells assessed as late apoptotic cells at 2.5 uM after 24 hrs by Annexin-V FITC/7-AAD staining based flow cytometric method (reference value: 1.43%); assay type: functional
MOLM-13 [12] = test: Induction of apoptosis in human MOLM13 cells assessed as necrotic cells at 2.5 uM after 24 hrs by Annexin-V FITC/7-AAD staining based flow cytometric method (reference value: 0%); assay type: functional
MOLM-13 [13] = test: Induction of apoptosis in human MOLM13 cells assessed as live cells at 5 uM after 24 hrs by Annexin-V FITC/7-AAD staining based flow cytometric method (reference value: 86.8%); assay type: functional
MOLM-13 [14] = test: Induction of apoptosis in human MOLM13 cells assessed as early apoptotic cells at 5 uM after 24 hrs by Annexin-V FITC/7-AAD staining based flow cytometric method (reference value: 11.8%); assay type: functional
MOLM-13 [15] = test: Induction of apoptosis in human MOLM13 cells assessed as late apoptotic cells at 5 uM after 24 hrs by Annexin-V FITC/7-AAD staining based flow cytometric method (reference value: 1.43%); assay type: functional
MOLM-13 [16] = test: Induction of apoptosis in human MOLM13 cells assessed as necrotic cells at 5 uM after 24 hrs by Annexin-V FITC/7-AAD staining based flow cytometric method (reference value: 0%); assay type: functional
EOL1 [17] = test: Induction of apoptosis in human EOL-1 cells assessed as live cells at 1.3 uM after 24 hrs by Annexin-V FITC/7-AAD staining based flow cytometric method (reference value: 97.5%); assay type: functional
EOL1 [18] = test: Induction of apoptosis in human EOL-1 cells assessed as early apoptotic cells at 1.3 uM after 24 hrs by Annexin-V FITC/7-AAD staining based flow cytometric method (reference value: 1.94%); assay type: functional
EOL1 [19] = test: Induction of apoptosis in human EOL-1 cells assessed as late apoptotic cells at 1.3 uM after 24 hrs by Annexin-V FITC/7-AAD staining based flow cytometric method (reference value: 0.535%); assay type: functional
EOL1 [20] = test: Induction of apoptosis in human EOL-1 cells assessed as necrotic cells at 1.3 uM after 24 hrs by Annexin-V FITC/7-AAD staining based flow cytometric method (reference value: 0.032%); assay type: functional
EOL1 [21] = test: Induction of apoptosis in human EOL-1 cells assessed as live cells at 2.5 uM after 24 hrs by Annexin-V FITC/7-AAD staining based flow cytometric method (reference value: 97.5%); assay type: functional
EOL1 [22] = test: Induction of apoptosis in human EOL-1 cells assessed as early apoptotic cells at 2.5 uM after 24 hrs by Annexin-V FITC/7-AAD staining based flow cytometric method (reference value: 1.94%); assay type: functional
EOL1 [23] = test: Induction of apoptosis in human EOL-1 cells assessed as late apoptotic cells at 2.5 uM after 24 hrs by Annexin-V FITC/7-AAD staining based flow cytometric method (reference value: 0.535%); assay type: functional
EOL1 [24] = test: Induction of apoptosis in human EOL-1 cells assessed as necrotic cells at 2.5 uM after 24 hrs by Annexin-V FITC/7-AAD staining based flow cytometric method (reference value: 0.032%); assay type: functional
EOL1 [25] = test: Induction of apoptosis in human EOL-1 cells assessed as live cells at 5 uM after 24 hrs by Annexin-V FITC/7-AAD staining based flow cytometric method (reference value: 97.5%); assay type: functional
EOL1 [26] = test: Induction of apoptosis in human EOL-1 cells assessed as early apoptotic cells at 5 uM after 24 hrs by Annexin-V FITC/7-AAD staining based flow cytometric method (reference value: 1.94%); assay type: functional
EOL1 [27] = test: Induction of apoptosis in human EOL-1 cells assessed as late apoptotic cells at 5 uM after 24 hrs by Annexin-V FITC/7-AAD staining based flow cytometric method (reference value: 0.535%); assay type: functional
EOL1 [28] = test: Induction of apoptosis in human EOL-1 cells assessed as necrotic cells at 5 uM after 24 hrs by Annexin-V FITC/7-AAD staining based flow cytometric method (reference value: 0.032%); assay type: functional
MOLM-13 [29] = test: Induction of apoptosis in human MOLM13 cells assessed as caspase-3 activation at 10 uM after 72 hrs by immunoblotting analysis; assay type: functional, cell-based
Outline: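 MOLM-13 cells treated 72 h with test compounds at 10 μM or PKC412 at 10 nM. Cells washed in ice-cold PBS, lysed at 10^8 cells/mL in NP-40 hypertonic buffer (pH 7.5) with protease/phosphatase inhibitors, then run on SDS-PAGE and PVDF. Blots probed 12 h with rabbit monoclonal cleaved caspase-3 (Asp175), β-actin as loading control. Representative of three independent experiments.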

EOL1 [30] = test: Induction of apoptosis in human EOL-1 cells assessed as caspase-3 activation at 10 uM after 72 hrs by immunoblotting analysis; assay type: functional, cell-based
Outline: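 EOL-1 cells (RPMI 1640, 10% FBS, 37 °C, 5% CO2) exposed 72 h; compounds at 10 μM, PKC412 at 10 nM. Harvested, PBS-washed, lysed in hypertonic NP-40 buffer with protease/phosphatase inhibitors; SDS-PAGE, PVDF transfer, rabbit monoclonal cleaved caspase-3 (Asp175) antibody 12 h, secondary 1 h, chemiluminescent detection; β-actin loading control. Representative blots of three independent experiments.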

[31] = biological target: Transcription factor p65 (Homo sapiens) (UniProt Q04206); test: Inhibition of NFkappaB p65 in human MOLM13 cells at 10 uM after 72 hrs by immunoblotting method; assay type: cell-based
Outline: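 MOLM-13 or EOL-1 cells treated 72 h at 10 μM. Cells washed in ice-cold PBS and lysed in hypertonic NP-40 buffer (10 mM HEPES pH 7.5, 0.5 M NaCl) with protease/phosphatase inhibitors. Protein measured by BCA; SDS-PAGE onto PVDF. Probed 12 h with rabbit monoclonal NF-κB-p65 antibody, goat β-actin as loading control, then chemiluminescence. Blots representative of three independent experiments.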

Transcription factor p65 (Homo sapiens), sequence (Q04206 whole entry): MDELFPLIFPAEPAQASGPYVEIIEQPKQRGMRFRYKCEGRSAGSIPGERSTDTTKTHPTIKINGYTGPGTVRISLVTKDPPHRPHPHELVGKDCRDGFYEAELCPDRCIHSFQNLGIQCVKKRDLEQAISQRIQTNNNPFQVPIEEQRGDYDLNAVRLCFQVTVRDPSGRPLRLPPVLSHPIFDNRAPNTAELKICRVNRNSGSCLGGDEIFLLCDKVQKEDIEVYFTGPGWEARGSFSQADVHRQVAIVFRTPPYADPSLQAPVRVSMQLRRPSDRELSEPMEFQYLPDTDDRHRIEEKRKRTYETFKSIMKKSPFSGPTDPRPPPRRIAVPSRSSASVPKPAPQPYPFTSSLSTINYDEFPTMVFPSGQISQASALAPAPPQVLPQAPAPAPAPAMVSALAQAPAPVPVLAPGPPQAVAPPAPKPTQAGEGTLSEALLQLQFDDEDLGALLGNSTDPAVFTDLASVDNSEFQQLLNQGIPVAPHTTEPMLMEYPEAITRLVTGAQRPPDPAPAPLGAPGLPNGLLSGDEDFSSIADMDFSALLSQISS

- inhibition [31]: Active
SMILES: C=C1C(=O)O[C@@H]2C[C@@H](C)/C=C\C(=O)[C@](C)(OC(C)=O)C[C@H](OC(=O)/C(C)=C\C)[C@@H]12
- IC50 (MOLM-13 [1]): 4.3 µM
- IC50 (EOL1 [2]): 4.3 µM
- IC50 (HT-29): 1.2 µM
- Activity (MOLM-13 [3]): 1.9 µM
- Activity (EOL1 [4]): 2.5 µM
- Activity (MOLM-13 [5]): 90.8%
- Activity (MOLM-13 [6]): 7.82%
- Activity (MOLM-13 [7]): 1.28%
- Activity (MOLM-13 [8]): 0.147%
- Activity (MOLM-13 [9]): 86.5%
- Activity (MOLM-13 [10]): 10.5%
- Activity (MOLM-13 [11]): 2.77%
- Activity (MOLM-13 [12]): 0.276%
- Activity (MOLM-13 [13]): 0.583%
- Activity (MOLM-13 [14]): 0.349%
- Activity (MOLM-13 [15]): 73.6%
- Activity (MOLM-13 [16]): 25.5%
- Activity (EOL1 [17]): 96.7%
- Activity (EOL1 [18]): 1.87%
- Activity (EOL1 [19]): 1.36%
- Activity (EOL1 [20]): 0.053%
- Activity (EOL1 [21]): 63.8%
- Activity (EOL1 [22]): 1.33%
- Activity (EOL1 [23]): 32.1%
- Activity (EOL1 [24]): 2.72%
- Activity (EOL1 [25]): 2.79%
- Activity (EOL1 [26]): 0.031%
- Activity (EOL1 [27]): 92.9%
- Activity (EOL1 [28]): 4.73%
- Activity (MOLM-13 [29]): Active
- Activity (EOL1 [30]): Active

From ChEMBL document CHEMBL4138271, “Crystal Structures and Human Leukemia Cell Apoptosis Inducible Activities of Parthenolide Analogues Isolated from Piptocoma rufescens” (J Nat Prod, 2018)
